Test results from the EternaBench riboswitch data.

Test system: MS2 coat protein
Experiment: apparent Kd, MS2 coat protein; higher = weaker binding; RNA-MaP array; FMN 200 µM where present
Procedure, shortened: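 Designs were transcribed by stalled E. coli RNA polymerase on Illumina sequencing-chip clusters. They were titrated with SNAP-549-labelled MS2 coat protein from 0.7 or 1.5 nM, doubling to 3 µM, in 100 mM Tris-HCl pH 7.5, 80 mM KCl, 4 mM MgCl2, BSA, DTT, yeast tRNA and Tween-20, without and then with constant ligand. The apparent Kd is the median of filtered per-cluster fits after normalisation of green signal to red-channel RNA signal and control-cluster median Fmax.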

[1] = designed as: ON switch for flavin mononucleotide, no ligand
[2] = ligand present: flavin mononucleotide, designed as: ON switch for flavin mononucleotide
[3] = designed as: OFF switch for flavin mononucleotide, no ligand
[4] = ligand present: flavin mononucleotide, designed as: OFF switch for flavin mononucleotide

Sequence	apparent Kd [1]	apparent Kd [2]	apparent Kd [3]	apparent Kd [4]
CACAUUUUAACAGGAUAUGUAAGGUAGCUUAUUAUUGCAUAUACAAUUAUUACAGAAGGGUUAUACAUGAGGAUCACCCAUGUG	22.8 nM	17.1 nM		
AUGUAGUACGUAGGAUAUCAAUGAGGAUCACCCUGAGAAGGACGUGAGGACAUGAGGAUCACCCAUGUGGAUCACCCAUGUCAU			173 nM	142 nM
GUUAGUUAAGGAUAUACAGGGAGCUGCGGCGUCUCGCCGCAACAUGAGGAUCACCCAUGUAGAAGGUGGCCAUU			548 nM	586 nM
AUACAUGAGGAUCACCCAUGUUACUGGGUCUUAAUAGAACGUAGAAGGAUGAUAUUAUAAAUAACAUAGGAUAUACAAUAUUGU			132 nM	64.2 nM
AUGCUUCACACAGGAUAUACAUGAGGAUCACCCAUGUGUCCUCCGUAGCUGACACGAGCUACGCGGUAGAAGGGUGUGAAGCAU			91 nM	698 nM
UAAGGGUAAUGAGGAUAUAACGGGUGACAUGAGGAUCACCCAUGUGGUUUGUUAUGGUCGAGCCGUUAGAAGGCAUUGUAAGCA			1070 nM	1120 nM
UGGGAGUCAGGAUAUACGAACAUGUCGCCAGAUGUCAAGGUACAUGAGGAUCACCCAUGUAGAAGGGACUAGAA			39.4 nM	42.1 nM
UCGCGAUGAGGAUAUACAUAGAAAUAGAUUCAUGUAAAACUACAUGAGGAUCACCCAUGUAGAAGGCAUUGCGU			23 nM	128 nM
CUAUUGGCAGGAUAUGCUUUUUUAGACAUGAGGAUCACCCAUGUGAUGAAUUUUGGGUUUGCAGAAGGGCCUGAGU			67.1 nM	100 nM
UGACCCAUGACAUGAGAUGACAUGAGGAUCACCCAUGUGUACAAGGAUAUGUUGGUCAAAGGUCGGCAGAAGGUGUAAUGGGAU			59.8 nM	146 nM
ACAUGACAAUCAGGAUAUCGACAUGAGGAUCACCCAUGUACGGGUGUCAAUCGAGAAGGGAUUGUAGCGCCAACUGAGACGUUU			78 nM	110 nM
CCACCCUGAGGAUAUCCACCCUCAUACAUGAGGAUCACCCAUGUUCAUCCCUGAGUUCCCGGAGAAGGCAGAUUCC			55.3 nM	47.5 nM
GGAGCCGGCCUAGGAUAUUUCAUAACAAAACAUGAGGAUCACCCAUGUAGGCCAGAAGGCCUUGGGAAGAAGGAGGUCGGCUCC	29.6 nM	11.7 nM		
UGUCGGAGCAGAGGAUAUUACAUGAGGAUCACCCAUGUAUGACCCAAUAGCUGGAAACAGCAAUGUAAGAAGGCUGCUCCGACA			14.6 nM	295 nM
AUUAUAUAGAGAGGAUAUAGAAUAUUAUUUUAACAUGAGGAUCACCCAUGUAACCUUAUGUGUAGCUAGAAGGCUCAUUUAUUA			42.2 nM	74.2 nM
GCUGACGAUGUAGGAUAUCUCGACGAUAAGUCGAGAGAAGGACAUGAGGAUCACCCAUGUACUCAAACGUCAGCGAGGAAACUC			18.7 nM	27.6 nM
GGAUACGACAGAGGAUAUACGUGCUAGAGAUACUAGCAAAAUUUCCUCACAUGAGGAUCACCCAUGUAGAAGGCUGUCCUAUCG			16.2 nM	337 nM
GGAAGACAAAGUCUUCCAUAACGAACAUGAGGAUCACCCAUGUAGGAUAUGCUUCUCAAAGAGAAGCAGAAGGACAUGUGUCUU			29.7 nM	137 nM
GUCAGCUCGUGAGGAUAUACAACACUGCUUCGGCAUUGUAUUAAGAUCACAUGAGGAUCACCCAUGUAGAAGGCACGAGCUGAU			9.1 nM	109 nM
UCGGCGCGAGGAUAUACGUUUGCGCGUUUUCGUUUGCGCGUACAUGAGGAUCACCCAUGUAGAAGGCGCGCCGC			15.1 nM	29.9 nM
CUAACACAUGAGGAUCACCCAUGUGAGGAUAUGCGUACGUUGUCCGUAGGCGACGUGCGCAGAAGGCGCUUGGU			55.8 nM	62.8 nM
ACGCGAUGGGAGAAGGUACUUUAAAAUAUUUUCACAUGAGGAUCACCCAUGUAAGGAUAUCCCAUCGUUAAAUAUUAUACAGCA			6.49 nM	5.24 nM
CAUGUCCUCACAGGAUAUGCUGGACUUUGUCCAGCAGAAGGGUGUUAACAUGAGGAUCACCCAUGUGGACAUGAUAUAUUUAAU	933 nM	69.8 nM		
